Bioassay records from PubChem.
DAX1 inh-1 = DAX1 (NR0B1) inhibitors, primary screen, cell-based, HEK293, Gal4-DAX1, luciferase luminescence; HEK293 Gal4-DAX1 luciferase reporter; actives 0.99% (n = 340,000); Nuclear receptor subfamily 0 group B member 1 (Homo sapiens), P51843; inhibition, % at 6.75 µM; AID 504766, 2011;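 active = inhibition above the mean over all tested compounds plus 3 SD, cut at about 4.2% in these data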;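 also: 0% = DAX1-transfected cells with DMSO and 100% = empty-vector control cells with DMSO; inhibition shows as a rise in luminescence from relieved DAX1 repression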
Target sequence (P51843 207-470 limits assumed): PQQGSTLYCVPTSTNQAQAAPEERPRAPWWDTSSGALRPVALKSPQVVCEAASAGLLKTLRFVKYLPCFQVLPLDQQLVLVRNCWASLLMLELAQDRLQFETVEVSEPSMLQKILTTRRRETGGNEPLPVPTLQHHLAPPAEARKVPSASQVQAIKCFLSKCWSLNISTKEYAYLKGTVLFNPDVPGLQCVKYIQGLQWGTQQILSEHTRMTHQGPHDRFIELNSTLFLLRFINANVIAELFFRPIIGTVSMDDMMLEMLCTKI
JMJD2C inh = inhibitors of GASC-1 histone demethylase, primary screen, biochemical, fluorescence, DELFIA europium. inhibition, % at 2.35 µM. AID 2099, 2009. Lysine-specific demethylase 4C (Homo sapiens), Q9H3R0. actives 0.069% (n = 330,000). GST-JMJD2C(1-420) H3K9me3 demethylation;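 active = more than half of a compound's replicate wells show inhibition beyond 50%, single wells judged on their own value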;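 also: signal counts dimethyl H3K9 product captured on neutravidin plate; 0% = median of DMSO wells and 100% = 0.3 times that DMSO median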
Target sequence (Q9H3R0 1-420 limits assumed): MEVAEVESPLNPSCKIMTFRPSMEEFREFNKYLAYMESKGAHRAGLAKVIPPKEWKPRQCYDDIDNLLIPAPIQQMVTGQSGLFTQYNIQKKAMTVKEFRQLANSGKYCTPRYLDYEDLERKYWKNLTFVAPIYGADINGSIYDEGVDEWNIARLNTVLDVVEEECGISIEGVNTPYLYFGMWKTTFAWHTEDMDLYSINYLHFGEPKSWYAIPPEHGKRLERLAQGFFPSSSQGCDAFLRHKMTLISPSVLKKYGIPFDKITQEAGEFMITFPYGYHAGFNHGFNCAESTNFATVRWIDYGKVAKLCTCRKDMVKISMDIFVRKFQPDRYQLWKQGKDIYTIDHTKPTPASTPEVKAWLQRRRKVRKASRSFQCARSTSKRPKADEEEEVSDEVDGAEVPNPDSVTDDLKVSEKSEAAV
SMARCA2 activ = SMARCA2 (BRM) function activators, primary screen, cell-based, luminescence, high throughput; MG213 cells, MMTV-luciferase reporter, dexamethasone, overnight; activation, % at 9.1 µM; actives 1% (n = 370,000); AID 652017, 2013; in the data active = activation above about 7.8%;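 also: 0% = vehicle wells and 100% = reference activator wells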
NR2E3 ag-1 = NR2E3 agonists in two-hybrid cells, primary screen, cell-based, luminescence, CHO-S, Gal4-NCOR/VP16-NR2E3; Photoreceptor-specific nuclear receptor (Homo sapiens), Q9Y5X4; luciferase; inhibition of corepressor binding, % at 3.98 µM; actives 0.35% (n = 360,000); AID 602229, 2012;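 active = inhibition above the mean of all tested compounds plus 3 SD, cut at about 70% in these data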;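 also: 0% = DMSO with NR2E3 transfected cells and 100% = cells lacking NR2E3 construct; higher means lower luciferase signal from less NR2E3 corepressor binding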
DAX1 inh-2 = DAX1 (NR0B1) inhibitors on StAR promoter, primary screen, cell-based, luminescence, SF-1 (NR5A1), full-length DAX-1. HEK293T StAR-luciferase reporter, SF-1/DAX-1 repression relief. actives 1.1% (n = 370,000). inhibition, % at 6.8 µM. AID 652010, 2013;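 active = inhibition above the mean over all tested compounds plus 3 SD, cut at about 3.6% in these data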;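 also: 0% = DAX-1 cells with DMSO and 100% = cells lacking DAX-1 with DMSO; higher inhibition means more luminescence from relief of DAX-1 repression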
NR2E3 ag-2 = inhibitors of NR2E3-RetCOR corepressor binding, primary screen, NR2E3 agonist project, biochemical, TR-FRET, GST-NR2E3, biotin-RetCOR | Photoreceptor-specific nuclear receptor (Homo sapiens), Q9Y5X4 | 1536-well | inhibition of corepressor binding, % at 4.78 µM | actives 0.12% (n = 320,000) | AID 2300, 2010;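 active = percent inhibition above the cutoff of mean plus 3 SD of all tested compounds, set per screening campaign, cut at about 20% in these data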;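 also: 0% = DMSO wells and 100% = biotin wells as full block of FRET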
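Test system: GST-NR2E3 and biotin-RetCOR proteins | Quantity: 1.35 nM GST-tagged NR2E3 final | Medium: Tris pH 7.5 | Also added: 7 nM biotin-RetCOR | Dosing: Compound at 4.8 µM, single dose | Timing: 5 h at 4 °C | Detection: Time-resolved FRET | Read-out basis: Percent inhibition | Benchmarks: Biotin wells as high control, 0.6% DMSO wells as low control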
SMARCA2 conf = SMARCA2 (BRM) function activators, confirmation, cell-based, luminescence, triplicate; activation, % at 9.1 µM; shares compounds with SMARCA2 activ; MG213 cells, MMTV-luciferase with dexamethasone, overnight; MG213 cells expressing E1A, Rb sequestered; DMSO wells 0%, reference activator 100%; actives 30% (n = 3,500);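 active = activation above its plate's cutoff, the mean activation of tested wells plus 3 SD, cut at about 7.9% in these data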
GAL4-VP16 Luc = GAL4-VP16 luciferase reporter activation, counter-screen for SMARCA2 (BRM) activator project, cell-based, pG5luc, luminescence, high throughput | shares compounds with SMARCA2 activ | HEK293 GAL4-VP16 pG5luc reporter; scaled: DMSO wells 0%, SAHA wells 100% | activation, % at 9.1 µM | actives 41% (n = 3,500) | AID 686939, 2013;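 active = activation above the solvent-only control well mean plus 3 SD, averaged across control plates, cut at about 5.2% in these data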
Numbers without * were called inactive; ? = inconclusive; . = no result given; ! = not active in a repeat. Shown are actives, neighbours in structure and some others; about 3.2% of the full set was active somewhere.

SMILES	DAX1 inh-1	JMJD2C inh	SMARCA2 activ	NR2E3 ag-1	DAX1 inh-2	NR2E3 ag-2	SMARCA2 conf	GAL4-VP16 Luc
CCn1c2ccccc2c2nnc(SCc3ccccc3)nc21	-1	38	8.2*	-9	0	3	-2	-1
CN1CCSc2ccc(C(=O)Nc3cc(F)ccc3F)cc21	9.5*	-7	11*	-127	4.3*	0	3	12*
Cn1ncc(C#N)c1NC(=O)C1CC(c2ccc(Cl)c(Cl)c2)=NO1 (stereo not drawn)	0	?	-4	0	0	0	.	.
CCc1ccc(NC(=O)C2CCN(S(=O)(=O)c3ccc4c(c3)NC(=O)C(C)S4)CC2)cc1 (stereo not drawn)	-1	-5	-4	12	-2	0	.	.
CC1CCc2onc(C(=O)O)c2C1 (stereo not drawn)	0	5	-1	-18	0	4	.	.
CN(C)CCCn1c2c3ccccc3ccc2c2oc(=O)c3ccccc3c21	0	.	12*	22	-3	.	54*	3
O=c1[nH]c2ccccc2c2nc3ccccn3c12	2	-5	12*	-20	1	-3	16*	7.1*
COC[C@H]1CCCN1c1cccc2c1S(=O)(=O)N1CC[C@H](C1)O2	.	.	-1	.	0	.	.	.
CN(C(=O)COC(=O)Cc1c(F)cccc1Cl)c1c(N)n(Cc2ccccc2)c(=O)[nH]c1=O	0	2	9.4*	-7	1	5	-2	3
Cc1ccccc1C(=O)N1CCN(c2ccc(NC(=O)c3ccc([N+](=O)[O-])o3)cc2)CC1	-1	4	13*	4	-1	4	-4	3
CC(C)[C@H](NC(=O)[C@H](Cc1ccccc1)NC(=O)OC(C)(C)C)C(=O)N1CCC2CCN(S(=O)(=O)c3ccccc3)CC21 (stereo partly drawn)	.	.	-4	.	0	.	.	.
COc1ccc(C(=O)NCCCN2CCCC2=O)cc1	1	0	8.0*	-18	0	0	-1	0
O=C1NC(=Nc2ccccc2)S/C1=C\c1cccs1	1	5	13*	-51	0	-2	15*	6.8*
COc1cc(O)c2c(=O)c3c(OC)c(O)ccc3oc2c1	2	2	9.7*	-34	1	0	9.0*	4
CCC(CC)c1nnc(NC(=O)c2ccc3c(c2)OCO3)s1	2	3	10*	-93	1	2	3	6.6*
N#Cc1c(-c2ccccc2)nc(-c2ccccc2)[nH]c1=O	0	-1	5	-4	0	6	.	.
COc1ccc(/C=C/C(=O)c2ccc3c(c2)OCO3)c(OC)c1	3	-3	11*	-50	3	-2	8.8*	8.0*
Cc1cccc(NC(=O)c2ccccn2)c1C	2	4	8.3*	-54	2	1	13*	8.4*
CCC[C@@H](/C=C/C(=O)OC(C)(C)C)Sc1ccc(OC)cc1	.	.	0	.	1	.	.	.
COc1ccccc1C(=O)Nc1ccc2c(c1)OCCO2	2	0	8.1*	-126	2	0	7	11*
CC(C)N1CCC(N2CCN(Cc3ccc(-c4ccc(Cl)cc4)o3)CC2CCO)CC1 (stereo not drawn)	0	-27	9.9*	-9	1	4	7	1
CCOc1ccc(-c2nnc(NC(=O)Cc3cc(OC)c(OC)c(OC)c3)o2)cc1	-1	-8	8.4*	-8	0	1	0	4
COCc1ccc(C(=O)N(C)CC2CCCN(CCc3ccc(Cl)cc3)C2)o1 (stereo not drawn)	0	7	-1	-15	0	5	.	.
CC1(c2ccccc2)NC(=O)N(CC(=O)NC(=O)NC2CCCC2)C1=O (stereo not drawn)	0	-3	-3	-13	0	4	.	.
NC1=[N+](Cc2ccccc2)C(Cc2ccccc2)C2C(=C3CCCCC3n3c(=O)n(-c4ccccc4)c(=O)n32)N1 (stereo not drawn)	.	.	-4	.	-1	.	.	.
SMILES	DAX1 inh-1	JMJD2C inh	SMARCA2 activ	NR2E3 ag-1	DAX1 inh-2	NR2E3 ag-2	SMARCA2 conf	GAL4-VP16 Luc
O=C(NC(=S)NCc1cccnc1)c1ccccc1F	4	2	2	-16	0	3	.	.
COC(=O)c1c(C)[nH]c(C(=O)CN2C(=O)C3CC=CCC3C2=O)c1C (stereo not drawn)	1	.	9.0*	-20	2	.	6	5
Clc1ccc(-c2nnc(-c3ccccc3)o2)cn1	2	8	8.6*	-44	1	.	4	4
O=C(Nc1ccc(F)cc1)c1cnccn1	1	.	8.7*	-20	0	.	2	2
CC(C)NC(=O)Cn1c(-c2cncs2)nc2ccccc21	.	.	-3	.	0	.	.	.
COC(=O)[C@]12C[C@H](CC(=O)NCC3CCCCC3)C(=O)N(CCC3=CCCCC3)C1=C[C@H](C1CCCC1)O[C@@H]2C	.	.	-1	.	-2	.	.	.
CCOC(OCC)P(=O)(CNC(c1ccccc1)(c1ccccc1)c1ccccc1)OCC (stereo not drawn)	.	.	-1	.	-2	.	.	.
COc1ccc(OCC(O)CN2CCC(CN3C(=O)c4cccc5cccc(c45)C3=O)CC2)cc1 (stereo not drawn)	-2	4	11*	23	-1	0	2	2
COc1ccccc1NC(=O)C(=O)NCCCN1CCCC1=O	1	-6	4	-32	3	0	.	.
Cc1ccc(C(=O)n2ccc3ccc(-c4ccc5ccn(Cc6ccc(C#N)cc6)c5c4)cc32)cc1	.	.	-1	.	-1	.	.	.
O=C(NC1CCc2ccccc21)c1cc(-c2ccc(Cl)cc2)nc2ccccc12 (stereo not drawn)	.	.	-4	.	0	.	.	.
